In the library only some 1.2% were active in any assay of this set; here they are far more common.
HCV NS3 hel inh = inhibitors of Hepatitis C virus NS3 helicase | NS3 helicase DNA unwinding, Cy5 molecular beacon fluorescence | inhibition, % at 10.9 µM | hit rate 0.56% among 290,000 | AID 1800;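 active means inhibition above the mean of all tested compounds plus 3 SD, set per campaign, cut at about 35% in these data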;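 further: 0% = DMSO wells and 100% = thioflavine S control wells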
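Compound dosing – single dose, 10.9 µM nominal final, DMSO 0.8% final · System – NS3 helicase fragment of HCV · Buffer or medium – MOPS pH 6.5, MgCl2, DTT, Tween20, BSA · Signal – Cy5 beacon fluorescence read at start and 1 h · Also added – annealed dual-labelled DNA beacon duplex, ATP-started · Schedule – 1 h at 25 °C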
EBNA-1 inhibitor = blocks EBNA-1 binding to DNA; EBNA-1 DNA binding, fluorescence polarization; inhibition, % at 14.8 µM; hit rate 0.34% among 300,000; AID 1950; in the data active means inhibition above about 28%
ZTA DNA inh = counter-screen for EBNA-1 inhibitors: inhibitors of Epstein-Barr virus ZTA | hit rate 0.15% among 320,000 | AID 2234 | P03206 | ZTA-DNA binding, fluorescence polarization | inhibition, % at 11 µM; in the data active means inhibition above about 33%
Target sequence (P03206 whole entry, looked up): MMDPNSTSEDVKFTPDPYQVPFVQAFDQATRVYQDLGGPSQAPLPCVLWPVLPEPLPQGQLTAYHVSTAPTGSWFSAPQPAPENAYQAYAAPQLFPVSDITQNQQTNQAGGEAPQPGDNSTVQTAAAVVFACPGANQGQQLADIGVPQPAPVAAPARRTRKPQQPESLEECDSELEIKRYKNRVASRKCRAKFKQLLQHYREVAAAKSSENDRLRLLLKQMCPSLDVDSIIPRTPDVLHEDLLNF
core dimer inh = blocks dimerization of HCV core protein; hit rate 0.33% among 300,000; TR-FRET GST/Flag-core106 dimerization, 1536-well; inhibition, % at 5 µM; AID 1899;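 active means inhibition above the mean of all tested compounds plus 3 SD, set per screening campaign, cut at about 45% in these data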
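Assay system: tagged HCV core106 pair (GST and Flag); medium: KF-containing HEPES buffer, pH 7.45, DTT, CHAPS, BSA; also added: Eu donor and XL665 acceptor anti-tag antibodies; dosing: 5 µM single dose; timing: compound-protein-antibody incubation 4 h at 22.5 °C; signal: TR-FRET 671 and 617 nm emission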
NS3 helicase cf = HCV NS3 helicase inhibition, confirmation assay | shares compounds with HCV NS3 hel inh | NS3 helicase DNA unwinding, Cy5 molecular beacon fluorescence | inhibition, % at 10.9 µM | hit rate 31% among 1,600 | AID 1943;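 active means inhibition above the mean of all tested compounds plus 3 SD, cutoff set per campaign, cut at about 36% in these data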
FID counter trip = displaces DNA intercalator in HCV helicase counter-screen; shares compounds with HCV NS3 hel inh; hit rate 4% among 1,600; inhibition, % at 7.9 µM; DNA fluorescent intercalator displacement, fluorescence; AID 1945; in the data active means inhibition above about 37%;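 further: 0% = vehicle and 100% = reference compound; higher means more displacement of ethidium bromide from the DNA hairpin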
FID counter DR = displaces fluorescent intercalator from DNA, HCV helicase counter-screen. shares compounds with HCV NS3 hel inh. fluorescent intercalator displacement from DNA, fluorescence. IC50, µM. 120 tested, under 10 active. AID 2172; call rule not given here
* marks the source's active call; other numbers are inactive results; i = inactive; · = not tested or not shown; + = active, no number.

SMILES	HCV NS3 hel inh	EBNA-1 inhibitor	ZTA DNA inh	core dimer inh	NS3 helicase cf	FID counter trip	others
Cc1c2ccccc2nc2c(F)c(NCCO)c(F)c(F)c12	39*	1	0	25	-16	8
COc1ccc2nc(NC(=O)c3ccc([N+](=O)[O-])o3)sc2c1	64*	-9	-15	28	7	10
O=C1c2ccccc2NC2(CCCCC2)N1N=C1CCCCC1	49*	1	-13	-3	-8	-3
CN(CCc1cnn(C)c1)C(=O)C1CCC(=O)N(CC2CCCCC2)C1 (stereo not drawn)	-4	-1	10	-2	·	·
OCCNc1c2ccccc2nc2c(F)c(F)c(F)c(F)c12	9	-8	2	-6	·	·
COc1cc(/C=C2/SC(=S)N(Cc3ccccc3)C2=O)ccc1OCC(=O)O	37*	2	4	37	35	32
COc1ccc2[nH]c3c(=O)n(CCCC(=O)NC4CCCCC4C)c(=S)[nH]c3c2c1 (stereo not drawn)	42*	-16	-6	5	40*	-11	FID counter DR=>79
Cc1ccccc1NC(=O)Cc1nc(COC(=O)c2cc(Br)ccc2O)cs1	·	·	7	·	·	·
COc1ccc(-c2ccc(CCC(=O)O)n2-c2ccccc2O)cc1	45*	12	-8	-1	6	-3
CN1CCN(c2cc(N3CCN(C(=O)c4ccco4)CC3)c3c4c(onc24)-c2ccccc2C3=O)CC1	-19	1	16	-28	·	·
Cc1cc(-c2nc3c4c5c(sc4[nH]c(=O)n3n2)CCC5)c(C)o1	41*	-3	14	55*	76*	8
CC(C)CN1C(=O)c2ccc(NC(=O)c3cccs3)cc2C1=O	-1	5	0	4	·	·
CN(C)c1ccc(NC(=O)CCn2c(=S)oc3ccccc32)cc1	-15	-3	-16	-19	·	·
O=c1ccc2cc(S(=O)(=O)N3CCN(c4ccccc4)CC3)ccc2[nH]1	12	-10	-23	16	·	·
CCOc1ccc(NC(=S)NCC(c2cccnc2)N2CCOCC2)cc1 (stereo not drawn)	8	9	12	-4	·	·
CCN1CCN(c2ccc(S(=O)(=O)N3CCOCC3)cc2NC(=O)C(C)Oc2ccc(F)cc2)CC1 (stereo not drawn)	·	·	7	·	·	·
CCOC(=O)c1[nH]c(C)c(C(=O)OCC(=O)NC(C)c2ccc(F)cc2)c1C (stereo not drawn)	·	·	-1	·	·	·
c1ccc(-c2nnc(-c3ccco3)o2)cc1	-1	9	-16	4	·	·
N#CCSc1nc2sccc2c(=O)n1-c1ccccc1	37*	4	-15	21	-16	6
O=C(Nc1ccccc1N1CCOCC1)c1cccnc1Cl	53*	-3	10	0	-18	-4
COc1ccc(S(=O)(=O)NCC(c2ccc3c(c2)OCO3)N2CCN(c3ccccc3)CC2)cc1 (stereo not drawn)	·	17	-14	7	·	·
C(=Nc1cccc2c(N=Cc3ccco3)cccc12)c1ccco1	37*	6	-4	-16	-15	20
Cc1cc(Br)c2c(c1)C1(OCCO1)C(=O)N2	-9	-4	-4	9	·	·
N#CC1=C2N=C(N)c3c(sc4c3CCCCC4)N2C2=C(C(=O)CCC2)C1c1ccccc1 (stereo not drawn)	10	-14	4	34	·	·
O=C(O)c1cc(N/N=C/c2ccc(OCc3ccccc3)cc2)ccc1Cl	42*	3	-2	7	67*	5
SMILES	HCV NS3 hel inh	EBNA-1 inhibitor	ZTA DNA inh	core dimer inh	NS3 helicase cf	FID counter trip	others
Cc1ccc(C)c(-c2nnc(NC(=O)Cc3ccc(F)cc3)o2)c1	42*	1	0	-13	-13	1
O=C(O)CCNc1ccc(NCCC(=O)O)c2c1C(=O)c1ccccc1C2=O	60*	128*	158*	-126	35	4
O=C(Nc1ccccn1)c1cc(-c2cccc(Cl)c2)nc2ccccc12	1	-6	0	1	·	·
CC(Oc1ccccc1F)c1nnc(SCC(=O)NCc2ccc3c(c2)OCO3)o1 (stereo not drawn)	·	·	7	·	·	·
O=C(O)CN1C(=O)/C(=C\c2cc(Br)ccc2OCc2ccc([N+](=O)[O-])cc2)SC1=S	56*	2	17	26	66*	56*
CCCc1nc(SCC(=O)O)c2sc(=S)n(-c3ccccc3)c2n1	37*	-6	8	6	1	-21
O=C(c1ccc(Cn2c(=S)[nH]c3ccc(N4CCOCC4)cc3c2=O)cc1)N1CCN(c2ccc(F)cc2)CC1	-3	-3	0	24	·	·
CC(=O)C1=C(O)C(=O)N(c2ccc(Br)cc2)C1c1ccc(Cl)cc1 (stereo not drawn)	37*	13	5	9	80*	1
CN(C)c1ccc(C=Nc2ccccc2)cc1	8	2	-4	0	·	·
CCCOC(=O)/C(=C\c1ccc([N+](=O)[O-])o1)NC(=O)c1ccccc1	38*	-8	16	-6	-16	-4
O=C1COc2ccc(C(=O)COC(=O)/C=C/c3cccc(F)c3)cc2N1	11	4	2	-2	·	·
COc1ccc(NS(=O)(=O)c2cccc(C(=O)NNC(=O)NCCCl)c2)cc1	69*	-1	-18	-3	-14	-6
CCCCOc1ccc(-c2cc(C(F)(F)F)c(C#N)c(SCC(=O)O)n2)cc1	43*	-2	-24	2	81*	-14	FID counter DR=i
CCc1cc2cccc(C)c2nc1SCC(=O)NC1CCCC1	-2	-11	-2	-2	·	·
CCCC(C)c1nc(C(N)=O)c2[nH]c(=O)n(-c3ccc(OC)c(OC)c3)c2n1 (stereo not drawn)	1	-12	-2	9	·	·
Oc1ccc(C=Nc2cccc3ncccc23)c(O)c1	14	-3	-8	-7	·	·
O=C(NNC(=S)NC(=O)c1ccco1)c1ccc(F)cc1	-1	-4	-8	-4	·	·
CN(C(=S)Oc1ccc(C(=O)Nc2ccccc2)cc1)c1ccccc1	-15	5	-13	1	·	·
O=C(O)c1ccccc1C(=O)c1ccc(-c2ccccc2)cc1	42*	22	16	-1	-20	-12
O=c1[nH]cc(S(=O)(=O)N2CCN(c3cccc(Cl)c3)CC2)c(=O)[nH]1	·	-8	7	3	·	·
COc1ccc(Cl)cc1NC(=O)CN(C)C(=O)c1cc(C)oc1C	·	·	-2	·	·	·
CCCCC1(C)OC(=O)C(=Cc2ccc(-c3ccc(Cl)c(C(=O)O)c3)o2)C(=O)O1 (stereo not drawn)	67*	5	7	7	77*	-9
